Test results taken from ChEMBL document CHEMBL4043228, “Design and synthesis of pregnenolone/2-cyanoacryloyl conjugates with dual NF-κB inhibitory and anti-proliferative activities” (Bioorg Med Chem Lett, 2017).
Active and inactive are the calls of the source. The calls are words filed in the database; no cut-off is given here.

Assays:
Homo sapiens [1] = species: Homo sapiens; assay: Inhibition of TNFalpha-stimulated NF-kappaB (unknown origin) activation expressed in HEK293 cells at 20 ug/ml incubated for 6 hrs with TNFalpha followed by incubation in dark for 30 mins by luciferase reporter gene assay relative to control; assay type: cell-based
Procedure, shortened: (§1)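 HEK293 cells stably carrying NF-κB-responsive luciferase reporter (selected with 1 mg/mL G418) seeded, after 24 h stimulated with TNF-α 0.2 μg/mL, then exposed to compounds for 6 h; lysate incubated with luciferase substrate 30 min in dark, luminescence read. Screening at 20 µg/mL as percent inhibition; IC50 from nine concentrations, 0.78-20 μM. PS-341 reference.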

MCF7 = assay: Antiproliferative activity against human MCF7 cells after 48 hrs by MTT assay; assay type: functional, cell-based; conditions: MCF7, 48 h
Procedure, shortened: (§2)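 Tumour cell lines MCF-7, A549, H157, HepG2 and HL-60 were tested by MTT method; doxorubicin served as positive control.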

NCI-H157 = assay: Antiproliferative activity against human NCI-H157 cells after 48 hrs by MTT assay; assay type: functional, cell-based; conditions: NCI-H157, 48 h; procedure, shortened: as §2
HL-60 = assay: Antiproliferative activity against human HL60 cells after 48 hrs by MTT assay; assay type: functional, cell-based; conditions: HL-60, 48 h; procedure, shortened: as §2
A549 = assay: Antiproliferative activity against human A549 cells after 48 hrs by MTT assay; assay type: functional, cell-based; conditions: A549, 48 h; procedure, shortened: as §2
[2] = Cytotoxicity against HEK293 cells assessed as cell viability at 20 ug/ml relative to control; assay type: cell-based; conditions: human, read-out: Activity
Procedure, shortened: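 HEK293/NF-κB reporter cells exposed to compounds at 20 µg/mL; cytotoxicity assessed.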

HepG2 = assay: Antiproliferative activity against human HepG2 cells after 48 hrs by MTT assay; assay type: functional, cell-based; conditions: HepG2, 48 h; procedure, shortened: as §2
[3] = Inhibition of TNFalpha-stimulated NF-kappaB (unknown origin) activation expressed in HEK293 cells incubated for 6 hrs with TNFalpha followed by incubation in dark for 30 mins by luciferase reporter gene assay; assay type: cell-based; conditions: Homo sapiens; procedure, shortened: as §1
Homo sapiens [4] = species: Homo sapiens; assay: Inhibition of TNFalpha-stimulated NF-kappaB (unknown origin) activation assessed as IkappaBalpha degradation at 10 uM after 4 hrs by Western blot analysis

SMILES: COc1ccc(/C=C(\C#N)C(=O)NCCNC(=O)O[C@H]2CC[C@@]3(C)C(=CC[C@H]4[C@@H]5CC[C@H](C(C)=O)[C@@]5(C)CC[C@@H]43)C2)cc1
- inhibition (Homo sapiens [1]): 22.3%

SMILES: CC(=O)[C@H]1CC[C@H]2[C@@H]3CC=C4C[C@@H](OC(=O)NCCNC(=O)/C(C#N)=C/c5ccc(F)cc5)CC[C@]4(C)[C@H]3CC[C@]12C
- inhibition (Homo sapiens [1]): 43.1%

SMILES: CC(=O)[C@H]1CC[C@H]2[C@@H]3CC=C4C[C@@H](OC(=O)NCCNC(=O)/C(C#N)=C/c5ccc(N(C)C)cc5)CC[C@]4(C)[C@H]3CC[C@]12C
- inhibition (Homo sapiens [1]): 1.2%

SMILES: CC(=O)[C@H]1CC[C@H]2[C@@H]3CC=C4C[C@@H](OC(=O)NCCNC(=O)/C(C#N)=C/c5ccc(O)cc5)CC[C@]4(C)[C@H]3CC[C@]12C
- inhibition (Homo sapiens [1]): 44.9%

SMILES: CC(=O)[C@H]1CC[C@H]2[C@@H]3CC=C4C[C@@H](OC(=O)NCCNC(=O)/C(C#N)=C/c5ccccc5)CC[C@]4(C)[C@H]3CC[C@]12C
- inhibition (Homo sapiens [1]): 46.7%

SMILES: CC(=O)[C@H]1CC[C@H]2[C@@H]3CC=C4C[C@@H](OC(=O)NCCNC(=O)/C(C#N)=C/c5ccc(Br)cc5)CC[C@]4(C)[C@H]3CC[C@]12C
- inhibition (Homo sapiens [1]): 15.9%

SMILES: COc1cccc2c1C(=O)c1c(O)c3c(c(O)c1C2=O)C[C@@](O)(C(=O)CO)C[C@@H]3O[C@H]1C[C@H](N)[C@H](O)[C@H](C)O1 [DOXORUBICIN]
- IC50 (MCF7): 4.4 µM
- IC50 (NCI-H157): 0.61 µM
- IC50 (HL-60): 0.91 µM
- IC50 (A549): 11 µM

SMILES: CC(=O)[C@H]1CC[C@H]2[C@@H]3CC=C4C[C@@H](OC(=O)NCCNC(=O)/C(C#N)=C/c5cccc(F)c5)CC[C@]4(C)[C@H]3CC[C@]12C
- IC50 (MCF7): 6.1 µM
- viability at 20 ug/ml [2]: 60.8%
- IC50 (HepG2): > 50 µM
- IC50 (NCI-H157): 17.9 µM
- inhibition (Homo sapiens [1]): 64.2%
- IC50 [3]: 7.1 µM
- IC50 (HL-60): 45.6 µM
- IC50 (A549): > 50 µM

SMILES: CCN(CC)c1ccc(/C=C(\C#N)C(=O)NCCNC(=O)O[C@H]2CC[C@@]3(C)C(=CC[C@H]4[C@@H]5CC[C@H](C(C)=O)[C@@]5(C)CC[C@@H]43)C2)cc1
- inhibition (Homo sapiens [1]): 0.5%

SMILES: COc1cccc(/C=C(\C#N)C(=O)NCCNC(=O)O[C@H]2CC[C@@]3(C)C(=CC[C@H]4[C@@H]5CC[C@H](C(C)=O)[C@@]5(C)CC[C@@H]43)C2)c1
- inhibition (Homo sapiens [1]): 22.2%

SMILES: CC(=O)[C@H]1CC[C@H]2[C@@H]3CC=C4C[C@@H](OC(=O)NCCNC(=O)/C(C#N)=C/c5cccc(Br)c5)CC[C@]4(C)[C@H]3CC[C@]12C
- inhibition (Homo sapiens [1]): 30.9%

SMILES: CC(=O)[C@H]1CC[C@H]2[C@@H]3CC=C4C[C@@H](OC(=O)NCCNC(=O)/C(C#N)=C/c5ccc(C#N)cc5)CC[C@]4(C)[C@H]3CC[C@]12C
- IC50 (MCF7): > 50 µM
- viability at 20 ug/ml [2]: 64.4%
- IC50 (HepG2): > 50 µM
- IC50 (NCI-H157): 24.5 µM
- inhibition (Homo sapiens [1]): 64.4%
- IC50 [3]: 7.5 µM
- IC50 (HL-60): > 100 µM
- IC50 (A549): > 50 µM

SMILES: CC(=O)[C@H]1CC[C@H]2[C@@H]3CC=C4C[C@@H](OC(=O)NCCNC(=O)/C(C#N)=C/c5cccc(Cl)c5)CC[C@]4(C)[C@H]3CC[C@]12C
- inhibition (Homo sapiens [1]): 46.4%

SMILES: COc1cc(/C=C(\C#N)C(=O)NCCNC(=O)O[C@H]2CC[C@@]3(C)C(=CC[C@H]4[C@@H]5CC[C@H](C(C)=O)[C@@]5(C)CC[C@@H]43)C2)cc(O)c1OC
- inhibition (Homo sapiens [1]): 22.6%

SMILES: COc1ccccc1/C=C(\C#N)C(=O)NCCNC(=O)O[C@H]1CC[C@@]2(C)C(=CC[C@H]3[C@@H]4CC[C@H](C(C)=O)[C@@]4(C)CC[C@@H]32)C1
- inhibition (Homo sapiens [1]): 17.8%

SMILES: CC(=O)[C@H]1CC[C@H]2[C@@H]3CC=C4C[C@@H](OC(=O)NCCNC(=O)/C(C#N)=C/c5ccc(Cl)cc5)CC[C@]4(C)[C@H]3CC[C@]12C
- inhibition (Homo sapiens [1]): 18.8%

SMILES: CC(=O)[C@H]1CC[C@H]2[C@@H]3CC=C4C[C@@H](OC(=O)NCCNC(=O)/C(C#N)=C/c5cccc([N+](=O)[O-])c5)CC[C@]4(C)[C@H]3CC[C@]12C
- IC50 (MCF7): 6.5 µM
- viability at 20 ug/ml [2]: 54.7%
- IC50 (HepG2): > 50 µM
- IC50 (NCI-H157): 30.6 µM
- inhibition (Homo sapiens [1]): 83.9%
- IC50 [3]: 2.5 µM
- IC50 (HL-60): 11.2 µM
- IC50 (A549): 36.2 µM

SMILES: CC(=O)[C@H]1CC[C@H]2[C@@H]3CC=C4C[C@@H](OC(=O)NCCNC(=O)CC#N)CC[C@]4(C)[C@H]3CC[C@]12C
- IC50 (MCF7): > 50 µM
- viability at 20 ug/ml [2]: 87.9%
- IC50 (HepG2): > 50 µM
- IC50 (NCI-H157): > 50 µM
- inhibition (Homo sapiens [1]): 74.4%
- IC50 [3]: 12.4 µM
- IC50 (HL-60): > 50 µM
- IC50 (A549): > 50 µM

SMILES: COc1cc(/C=C(\C#N)C(=O)NCCNC(=O)O[C@H]2CC[C@@]3(C)C(=CC[C@H]4[C@@H]5CC[C@H](C(C)=O)[C@@]5(C)CC[C@@H]43)C2)cc(OC)c1O
- inhibition (Homo sapiens [1]): 5%

SMILES: COc1ccc(/C=C(\C#N)C(=O)NCCNC(=O)O[C@H]2CC[C@@]3(C)C(=CC[C@H]4[C@@H]5CC[C@H](C(C)=O)[C@@]5(C)CC[C@@H]43)C2)cc1OC
- inhibition (Homo sapiens [1]): 5.8%

SMILES: CC(=O)[C@H]1CC[C@H]2[C@@H]3CC=C4C[C@@H](OC(=O)NCCNC(=O)/C(C#N)=C/c5ccc6c(c5)OCCO6)CC[C@]4(C)[C@H]3CC[C@]12C
- inhibition (Homo sapiens [1]): 4.2%

SMILES: CC(=O)[C@H]1CC[C@H]2[C@@H]3CC=C4C[C@@H](OC(=O)NCCNC(=O)/C(C#N)=C/c5ccc([N+](=O)[O-])cc5)CC[C@]4(C)[C@H]3CC[C@]12C
- IC50 (MCF7): > 50 µM
- viability at 20 ug/ml [2]: 74.5%
- IC50 (HepG2): > 50 µM
- IC50 (NCI-H157): > 50 µM
- inhibition (Homo sapiens [1]): 78.3%
- inhibition (Homo sapiens [4]): Active
- IC50 [3]: 10.3 µM
- IC50 (HL-60): 10.1 µM
- IC50 (A549): > 50 µM

SMILES: CC(=O)[C@H]1CC[C@H]2[C@@H]3CC=C4C[C@@H](OC(=O)NCCNC(=O)OC(C)(C)C)CC[C@]4(C)[C@H]3CC[C@]12C
- IC50 (MCF7): > 50 µM
- viability at 20 ug/ml [2]: 85.5%
- IC50 (HepG2): > 50 µM
- IC50 (NCI-H157): > 50 µM
- inhibition (Homo sapiens [1]): 76.6%
- IC50 [3]: 12.2 µM
- IC50 (HL-60): > 50 µM
- IC50 (A549): > 50 µM

SMILES: CC(=O)[C@H]1CC[C@H]2[C@@H]3CC=C4C[C@@H](OC(=O)NCCNC(=O)/C(C#N)=C/c5cccc(C#N)c5)CC[C@]4(C)[C@H]3CC[C@]12C
- IC50 (MCF7): 8.8 µM
- viability at 20 ug/ml [2]: 59.6%
- IC50 (HepG2): > 50 µM
- IC50 (NCI-H157): 21.3 µM
- inhibition (Homo sapiens [1]): 81.4%
- IC50 [3]: 3.3 µM
- IC50 (HL-60): 15.6 µM
- IC50 (A549): 30.9 µM

SMILES: CC(=O)[C@H]1CC[C@H]2[C@@H]3CC=C4C[C@@H](OC(=O)NCCNC(=O)/C(C#N)=C/c5ccc(C(C)C)cc5)CC[C@]4(C)[C@H]3CC[C@]12C
- inhibition (Homo sapiens [1]): 2.1%

SMILES: CC(C)C[C@H](NC(=O)[C@H](Cc1ccccc1)NC(=O)c1cnccn1)B(O)O [BORTEZOMIB]
- IC50 [3]: 0.03 µM

SMILES: COc1ccc(/C=C(\C#N)C(=O)NCCNC(=O)O[C@H]2CC[C@@]3(C)C(=CC[C@H]4[C@@H]5CC[C@H](C(C)=O)[C@@]5(C)CC[C@@H]43)C2)cc1O
- inhibition (Homo sapiens [1]): 14.5%

SMILES: COc1cc(/C=C(\C#N)C(=O)NCCNC(=O)O[C@H]2CC[C@@]3(C)C(=CC[C@H]4[C@@H]5CC[C@H](C(C)=O)[C@@]5(C)CC[C@@H]43)C2)ccc1O
- inhibition (Homo sapiens [1]): 34.6%

SMILES: CC(=O)[C@H]1CC[C@H]2[C@@H]3CC=C4C[C@@H](OC(=O)NCCNC(=O)/C(C#N)=C/c5ccc(O)c(O)c5)CC[C@]4(C)[C@H]3CC[C@]12C
- inhibition (Homo sapiens [1]): 59.3%
